A short description of test [1]: Antiinflammatory activity in human PMNC assessed as inhibition of proliferation. It is filed as functional. The method in brief: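 In vitro antiproliferation assay on human mononuclear cells (T lymphocytes, B lymphocytes and macrophages) isolated from peripheral blood. Compounds were tested at up to 100 µM, and activity was expressed as IC50.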
The species entered for a further test is Homo sapiens. The experiment in a line: Antiinflammatory activity in human PMNC assessed as inhibition of proliferation upto 10 uM. It is filed as functional.

Each structure is given as a SMILES string. pIC50: −log10 of the molar value. Activity calls are given as the source filed them. The rule behind the calls is not given here.

As to `C[C@@H]1CC[C@]2(C(=O)O)CC[C@]3(C)C(=CC[C@@H]4[C@@]5(C)C[C@@H](O)C(=O)C(C)(C)[C@@H]5CC[C@]43C)[C@@H]2[C@]1(C)O`, the negative-log IC50 (pIC50) in test [1] was 4.40.

For the compound `C=C[C@](C)(CCC=C(C)C)O[C@@H]1O[C@H](CO[C@@H]2O[C@@H](C)[C@H](OC(=O)/C=C\c3ccc(O)cc3)[C@@H](O[C@@H]3O[C@@H](C)[C@H](O)[C@@H](O)[C@H]3O)[C@H]2O)[C@@H](O)[C@H](O)[C@H]1O`, the outcome in the test listed under Homo sapiens was inactive.

As for `C[C@@H]1CC[C@]2(C(=O)O)CC[C@]3(C)C(=CC[C@@H]4[C@@]5(C)CC(=O)[C@H](O)C(C)(C)[C@@H]5CC[C@]43C)[C@@H]2[C@]1(C)O`, in test [1], the pIC50 is 4.42.

`C[C@@H]1CC[C@]2(C(=O)O)CC[C@]3(C)C(=CC[C@@H]4[C@@]5(C)C[C@@H](O)[C@@H](O)C(C)(C)[C@@H]5CC[C@]43C)[C@@H]2[C@]1(C)O` [EUSCAPHIC ACID]: the pIC50 in test [1] is 4.54.

As to `C[C@@H]1CC[C@]2(C(=O)O)CC[C@]3(C)C(=CC[C@@H]4[C@@]5(C)[C@H](O)[C@@H](O)C(=O)C(C)(C)[C@@H]5CC[C@]43C)[C@@H]2[C@]1(C)O`, in test [1], the pIC50 is 4.57.

For the compound `C=C[C@](C)(CCC=C(C)C)O[C@@H]1O[C@H](CO[C@@H]2O[C@@H](C)[C@H](OC(=O)/C=C/c3ccc(O)cc3)[C@@H](O[C@@H]3O[C@@H](C)[C@H](O)[C@@H](O)[C@H]3O)[C@H]2O)[C@@H](O)[C@H](O)[C@H]1O`, in the test filed under Homo sapiens, the result was inactive.

With `C[C@@H]1CC[C@]2(C(=O)O)CC[C@]3(C)C(=CC[C@@H]4[C@@]5(C)[C@H](O)C(=O)[C@H](O)C(C)(C)[C@@H]5CC[C@]43C)[C@@H]2[C@]1(C)O`, the negative logarithm of the IC50 (pIC50) in test [1] is 4.49.

The term pIC50 denotes −log10 of the IC50, conventionally taken in molar units.

Source of the values: ChEMBL document CHEMBL1155717, “Monoterpene glycosides and triterpene acids from Eriobotrya deflexa” (J Nat Prod, 2001).
